Compound activity: PubChem BioAssay, several laboratories
L major viab – Leishmania major promastigote growth inhibition; Leishmania major promastigotes, resazurin fluorescence viability; inhibition, % at 10 µM; 200,000 compounds, 9% hits; in the data active = inhibition above about 50%;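 note: promastigotes grown with compound for 44 hours at 28 °C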
MT stabilizer – microtubule stabilizers in HeLa cells; % tubulin-high responders, % at 10 µM; AID 2205; HeLa tubulin immunostaining HCS, 24 h; share of cells brighter than vehicle mean+2SD; 200,000 compounds, 0.83% hits;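 active = plate Z-score above 3 for both tubulin-high and condensed-nucleus cell shares, with cell loss under 80%, at 10 µM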;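 note: anti alpha tubulin signal scored within the nucleus-defined area of each cell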
bCat nuc transl – alters nuclear translocation of beta-catenin in HeLa cells; immunofluorescence imaging; nuclear translocation activity, % at 5 µM; 190,000 compounds, 0.3% hits; AID 1665;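 active = nuclear translocation activity above 50% at 5 µM, with a well cell count of 50 or more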;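 note: per-cell ratio of nuclear to cytoplasmic median beta-catenin stain intensity; plate controls were DMSO negative control for no effect and GSK-3 inhibitor IX positive control for full effect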
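Read-out: Nuclear/cytoplasmic beta-catenin signal ratio, % activation | Assay system: Human HeLa cell line | Times: 24 h compound exposure at 37°C, 5% CO2 | Signal: Fluorescence imaging of beta-catenin antibody stain plus DAPI | Dosing: 5 µM primary, 0.02–20 µM confirmation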
HSV augment – increases HSV replication in cells | HSV replication augmentation in cells, fold increase | AID 1956 | 220,000 compounds, 0.005% hits | maximum fold increase; in the data active = maximum fold increase above about 1.5; tested in PC3 cells
Dynein cargo inh – dynein cargo transport inhibition; 3617.4 mouse cells, GR-EGFP nuclear translocation imaging; test concentration mostly 20 µM; stimulated with dexamethasone, 1 µM; hits give low values; AID 1381; 220,000 compounds, 0.47% hits; z-score, hits read low;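 active = plate z-score of nuclear minus cytoplasmic receptor signal below a set negative limit, without overly bright fluorescence or cell loss, cut at about -3.5 in these data, passing the limit was not always enough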;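 note: z-score of nuclear minus cytoplasmic ring GR-EGFP intensity difference per well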
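Buffer or medium: Induction medium lacking tetracycline, stripped serum | Also added: Dexamethasone agonist, 1.0 µM final, for 30 min | Timing: 48 h induction, 1 h compound, 30 min dex at 37 °C | Detection: Formaldehyde fixation, Hoechst nuclear stain, 10x automated fluorescence imaging | Measure: Nuclear versus cytoplasmic GR-EGFP signal, averaged per well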
Numbers without * were called inactive. Sampled rows, rich in hits. Any-hit rate of the full collection: about 8.9%.

Cc1ccc(C)c(CSc2nc3[nH]ncc3c(=O)[nH]2)c1 was read as L major viab 10.3, MT stabilizer 22.9*, bCat nuc transl 20.6, HSV augment inactive and Dynein cargo inh -0.0996.
`N#CC1(Cc2ccc([N+](=O)[O-])cc2)c2ccccc2C=CN1C(=O)c1ccccc1` (stereo not given) gave L major viab 51.1*, MT stabilizer 1.8, bCat nuc transl -4.3, HSV augment inactive and Dynein cargo inh 1.16.
Screening Cc1ccc(C(C)(C)C)c(OCCN2CCCC2)c1 returned L major viab 4.4, MT stabilizer 3.2, bCat nuc transl -1.3 and Dynein cargo inh -0.558.
`CC(=O)Nc1ccc(Oc2sc(C(=O)c3ccccc3)c(N)c2C#N)cc1` gave L major viab 97.5*, MT stabilizer 3.0, bCat nuc transl 0.1, HSV augment inactive and Dynein cargo inh -1.05.
Screening O=[N+]([O-])c1nn(-c2cccc(Cl)c2)n(O)c1=NCc1cccnc1 returned L major viab 21.3, MT stabilizer 4.1, bCat nuc transl 1.1, HSV augment inactive and Dynein cargo inh 0.317.
NC(=O)c1cc([N+](=O)[O-])ccc1NCCN1C(=O)c2ccc(C(=O)O)cc2C1=O was read as L major viab -3.0, MT stabilizer 5.2, bCat nuc transl -0.1, HSV augment inactive and Dynein cargo inh 1.51.
`O=C(Nc1ccccc1)NC1(C(=O)N2CCN(C(=O)c3ccco3)CC2)CCCCC1` gave L major viab -3.6, MT stabilizer 1.5, bCat nuc transl 1.2, HSV augment inactive and Dynein cargo inh -0.107.
For CC(C)CC(=O)Nc1cccc(NC(=O)CC(C)C)n1 the results were L major viab 52.2*, MT stabilizer 4.2, bCat nuc transl -4.3, HSV augment inactive and Dynein cargo inh -0.0957.
`CC(=O)Nc1ccc(Oc2ccc3nc(C)[nH]c3c2)cc1` gave L major viab 11.5, MT stabilizer 1.6, bCat nuc transl 1.4, HSV augment inactive and Dynein cargo inh -1.14.
Screening CCC(C)NCCOCCOc1cc(C)c(Cl)c(C)c1 (stereo not given) returned L major viab 86.8*, MT stabilizer 2.2, bCat nuc transl 0.6, HSV augment inactive and Dynein cargo inh 4.18.
`CC(/C=N/NC(=O)c1cc(-c2ccccc2)nc2ccccc12)=C\c1ccco1` gave L major viab 97.6*, MT stabilizer 7.2, bCat nuc transl 155.2*, HSV augment inactive and Dynein cargo inh -0.198.
Screening O=C(c1cc2ccccc2o1)N1CCCC1 returned L major viab -2.4, MT stabilizer 1.4, bCat nuc transl 0.0, HSV augment inactive and Dynein cargo inh 0.393.
For CCCCC1CCC(C(=O)OCC(=O)Nc2ccc(S(N)(=O)=O)cc2)CC1 (stereo not given) the results were L major viab 52.0*, MT stabilizer 1.9, bCat nuc transl -0.2, HSV augment inactive and Dynein cargo inh 0.0548.
For N#Cc1nc(Cc2cccc3ccccc23)oc1NCCCn1ccnc1 the results were L major viab 58.5*, MT stabilizer 6.1, bCat nuc transl 0.5, HSV augment inactive and Dynein cargo inh -0.522.
Screening CSCCC(NS(=O)(=O)c1ccc2c(c1)oc(=O)n2C)C(=O)NCc1cccs1 (stereo not given) returned bCat nuc transl 0.5, HSV augment inactive and Dynein cargo inh -0.185.
Screening CCn1c(SCC(=O)Nc2nc(-c3ccc(C)cc3)cs2)nnc1-c1ccccc1 returned L major viab 13.3, MT stabilizer 1.6, HSV augment inactive and Dynein cargo inh -0.375.
`O=C(c1cc(Br)ccc1Cl)N1CCCC1` gave L major viab 0.2, MT stabilizer 3.0, bCat nuc transl -2.8, HSV augment inactive and Dynein cargo inh -0.147.
Screening CCC(/C=N/NC(=O)c1ccccc1F)CC returned L major viab -7.7, MT stabilizer 2.2, bCat nuc transl 4.3, HSV augment inactive and Dynein cargo inh -0.495.
CCCS(=O)(=O)c1nc(S(=O)(=O)c2ccc(C)cc2)c(N2CCc3ccccc3C2)s1 was read as L major viab 61.4*, MT stabilizer 2.6, bCat nuc transl -1.1, HSV augment inactive and Dynein cargo inh -0.0826.
Screening O=C(CSc1nc2ccccc2s1)NC1CCCC1 returned bCat nuc transl -0.1, HSV augment inactive and Dynein cargo inh 0.383.
